Source: ChEMBL document CHEMBL2086232, “Exploration of the SAR of anti-invasive chalcones: synthesis and biological evaluation of conformationally restricted analogues” (Bioorg Med Chem, 2012)
Activity calls are given as the source filed them. The rule behind the calls is not given here.

Experiments:
MCF7/6 [1] = assay: Antiinvasive activity against human MCF7/6 cells assessed as inhibition of cell invasion across chick precultured heart fragments at 10 umol/L after 8 days by chick heart invasion assay; type: functional, cell-based
Procedure, shortened: (§1)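 Heart fragments from 9-day-old chick embryos were precultured, then confronted with aggregates of invasive human MCF-7/6 mammary carcinoma cells with test compound present. Replicate cultures were graded at each concentration.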

[2] = Cytotoxicity against human MCF7/6 cells at 100 umol/L after 8 days by histological analysis; type: cell-based; settings: mcf7/6, 192 h, 100 µM
Procedure, shortened: (§2)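 Chick heart confronting cultures (9-day-old embryo precultured heart fragments plus MCF-7/6 aggregates, compound present) were examined on 7-µm histological sections. Replicate cultures were graded per concentration.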

MCF7/6 [3] = assay: Antiinvasive activity against human MCF7/6 cells assessed as inhibition of cell invasion across chick precultured heart fragments at 1 umol/L after 8 days by chick heart invasion assay; type: functional, cell-based; procedure, shortened: as §1
MCF7/6 [4] = assay: Antiinvasive activity against human MCF7/6 cells assessed as inhibition of cell invasion across chick precultured heart fragments at 0.1 umol/L after 8 days by chick heart invasion assay; type: functional, cell-based; procedure, shortened: as §1
MCF7/6 [5] = assay: Antiinvasive activity against human MCF7/6 cells assessed as inhibition of cell invasion across chick precultured heart fragments at 100 umol/L after 8 days by chick heart invasion assay; type: functional, cell-based; procedure, shortened: as §1
[6] = Toxicity against chick precultured heart fragments at 10 umol/L after 8 days by histological analysis; type: tissue-based, Gallus gallus; settings: chicken, 192 h, 10 µM
[7] = Cytotoxicity against human MCF7/6 cells at 10 umol/L after 8 days by histological analysis; type: cell-based; settings: mcf7/6, 192 h, 10 µM; procedure, shortened: as §2

SMILES | Activity (MCF7/6 [1]) | Activity [2] | Activity (MCF7/6 [3]) | Activity (MCF7/6 [4]) | Activity (MCF7/6 [5]) | Activity [6] | Activity [7]
COc1cc(C(=O)Cc2ccc(F)cc2)cc(OC)c1OC | inactive | Toxic | inactive | inactive | Active |  | 
COc1ccc(-c2cc(-c3ccc(Cl)cc3)on2)cc1 | inactive |  | inactive |  |  |  | 
COc1ccc(C2=NOC(c3ccc(Cl)cc3)C2)cc1 (stereo not given) |  |  | inactive |  | inactive |  | 
COc1cc(-c2cc(-c3ccc(F)cc3)on2)cc(OC)c1OC | Active | Toxic | inactive | inactive | Active |  | 
COc1cc(-c2oncc2-c2ccc(F)cc2)cc(OC)c1OC | Active | Toxic | Active | inactive |  | Toxic | Toxic
